Screens deposited in PubChem BioAssay by several laboratories.
SF-1 act = activators of human SF-1, primary screen, cell-based, CHO-K1, Gal4-SF-1 LBD, luciferase luminescence. Steroidogenic factor 1 (Homo sapiens), Q13285. CHO-K1 Gal4-SF-1 LBD luciferase reporter; % increase over DMSO SF-1-specific signal. activation, % at 10 µM. hit rate 1.9% among 65,000;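 active = activation above the mean activation of all tested compounds plus 3 SD, cut at about 50% in these data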
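Assay system – CHO-K1 cells with Gal4–hSF-1 LBD chimera plus Gal4-driven luciferase · Quantity – 4,000 cells per well · Times – compound added 1 h post-seeding, 20 h exposure at 37 °C, 5% CO2 · Measured by – luciferase light emission · Benchmarks – DMSO and mock-transfected background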
RORA act = activators of orphan receptor RORA, primary screen, cell-based, luminescence. AID 560, 2006. hit rate 1.5% among 65,000. Nuclear receptor ROR-alpha (Homo sapiens), P35398. activation, % at 10 µM. CHO-K1 Gal4-RORA LBD luciferase reporter; percent increase over mock-subtracted basal signal;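 active = activation above the mean of all tested compounds plus 3 SD, cut at about 49% in these data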
Target sequence (P35398 whole entry, looked up, the tested form may be a part): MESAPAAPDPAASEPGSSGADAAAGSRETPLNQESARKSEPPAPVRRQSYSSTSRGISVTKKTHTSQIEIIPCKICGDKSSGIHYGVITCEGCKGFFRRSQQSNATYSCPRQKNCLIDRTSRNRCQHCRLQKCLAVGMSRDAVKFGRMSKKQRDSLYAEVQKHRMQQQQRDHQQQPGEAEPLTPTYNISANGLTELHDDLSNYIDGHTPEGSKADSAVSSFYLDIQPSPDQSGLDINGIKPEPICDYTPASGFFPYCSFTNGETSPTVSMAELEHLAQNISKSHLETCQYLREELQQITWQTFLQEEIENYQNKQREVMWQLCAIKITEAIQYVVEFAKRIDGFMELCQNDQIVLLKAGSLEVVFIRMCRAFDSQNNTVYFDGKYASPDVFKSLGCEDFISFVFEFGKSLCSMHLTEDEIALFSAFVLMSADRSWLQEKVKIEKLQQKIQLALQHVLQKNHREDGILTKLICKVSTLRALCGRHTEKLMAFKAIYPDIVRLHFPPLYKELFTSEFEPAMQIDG
JNK3 inh = JNK3 kinase activity inhibitors, primary screen, biochemical, human, purified enzyme; AID 746, 2007; HTS; Mitogen-activated protein kinase 10 (Homo sapiens), P53779; inhibition, % at 8 µM; hit rate 0.61% among 60,000; in the data active = inhibition above about 17%
D1 allo mod = D1 CRE-luciferase signal change, two-sided – cell-based, HEK293 D1, dopamine EC30, D1 allosteric modulator project, primary screen; dopamine EC30 potentiation; actives deviate in either direction; B-score at 10 µM; hit rate 5.9% among 58,000;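 active = luminescence count or its row- and column-corrected plate score outside the 99.7% band of the plate's sample wells, on either side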
HEK293 NFkB inh = inhibitors of PMA/ionomycin-induced NF-kB reporter, primary screen, antigen receptor NF-kB inhibitor project, cell-based, HEK-293 luciferase reporter, luminescence. HEK-293 NF-kB luciferase reporter. inhibition, % at 3 µM. hit rate 0.21% among 62,000;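 active = inhibition above the mean of all tested compounds plus 3 SD, cut at about 40% in these data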
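Material: HEK-293 cells with stable firefly luciferase reporter driven by four HIV NF-kB elements / Also added: PMA plus ionomycin mix as NF-kB-activating stimulus / Compound dosing: 3 µM once, 0.30% DMSO / Times: 1 h pretreatment, 16 h stimulation, 37 °C / Signal: luminescence / Evaluation: per-plate % inhibition versus controls / Benchmarks: DMSO and 10 µM reference inhibitor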
D1 PAM confirm = D1 receptor positive allosteric modulators, retest, confirmation, cell-based, HEK293 D1, CRE-luciferase, duplicate; shares compounds with D1 allo mod; dopamine EC30 potentiation; stronger effect = higher value; luminescence at 10 µM; hit rate 88% among 2,200;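 active = luminescence in either of two replicates above the same-plate mean plus 3 SD of the low-dose dopamine control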
D1 no dopamine = D1 receptor agonism without dopamine, confirmation, mechanism study for D1 allosteric modulator project, cell-based, HEK293 D1, CRE-luciferase, secondary assay 1. hit rate 0.8% among 1,900. luminescence at 10 µM. luminescence, no dopamine; stronger effect = higher value. shares compounds with D1 allo mod; in the data active = luminescence above about 3900
Isoprot counter = isoproterenol response counter-screen activity for D1 modulators | calls only at 10 µM | HEK293 D1 CRE-luciferase, isoproterenol EC30 counter-screen | shares compounds with D1 allo mod | hit rate 63% among 2,200;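 active = luminescence in either replicate above plate mean of wells with a partly effective reference agonist dose plus 3 SD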;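 also: isoproterenol raises cAMP through native beta-adrenoceptor Gs so signal bypasses D1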
Each line names hits and unclear results; the compound was inactive in the other large screens (follow-up assays come after a bar, where shown). Shown are actives, neighbours in structure and some others; about 7.9% of the full set was active somewhere.

CSc1ccccc1NC(=O)c1cc(-c2cccs2)on1	none
CCOc1cccc2cc(-c3csc(NC(=O)CCC(=O)N4CCN(C)CC4)n3)c(=O)oc12	none
CCOC(=O)c1oc2ccccc2c1NC(=O)Cc1cccs1	none
O=C(NC(=O)c1ccc(Cl)cc1)Nc1cc(N2CCCCC2)ncn1	none
CCOCC(=O)Nc1c(C(=O)OCC)oc2ccccc12	D1 allo mod 8.8 | D1 PAM confirm 17016 | D1 no dopamine inactive | Isoprot counter active
CCc1nnc(NC(=O)CSc2nc(C)c3c(c2C#N)CCCC3)s1	SF-1 act 55, D1 allo mod 5.8 (no result: HEK293 NFkB inh) | D1 PAM confirm 11752 | Isoprot counter active
Cc1nc2nc[nH]n2c(=O)c1CCC(C)C	none (no result: D1 allo mod)
CCC(=O)N(Cc1ccco1)c1nc(-c2ccccc2)cs1	none
Oc1ccc(-c2nnc(-c3ccc(O)cc3)nn2)cc1	none
COc1cccc(C2=CC(c3cc(OC)ccc3OC)n3nnnc3N2)c1 (stereo not given)	D1 allo mod 4.1 | D1 PAM confirm 8488 | Isoprot counter active
COC(=O)CSc1nc(C)cc(Oc2ccccc2)n1	D1 allo mod 12 | D1 PAM confirm 13148 | Isoprot counter active
O=C1N/C(=N/c2ccccn2)SC1Cc1ccccc1 (stereo not given)	D1 allo mod 4.5 | D1 PAM confirm 9704 | D1 no dopamine inactive | Isoprot counter inactive
COc1ccc(OC)c(C2C=C(c3ccc(C)c(C)c3)Nc3nnnn32)c1 (stereo not given)	D1 allo mod 3.9 | D1 PAM confirm 6516 | D1 no dopamine inactive | Isoprot counter inactive
Cc1c(C(=O)NC2CCCc3ccccc32)oc2ccc(S(=O)(=O)N3CCOCC3)cc12 (stereo not given)	D1 allo mod 6 (no result: JNK3 inh) | D1 PAM confirm 7816 | D1 no dopamine inactive | Isoprot counter active
Cc1ccc2c(n1)sc1c(N)ncnc12	none
O=C(CSc1nc2ccsc2c(=O)n1NC(=O)c1ccccc1)NCc1ccco1	none (no result: JNK3 inh)
COC(=O)c1ccc(Oc2cc(C)nc(-n3nc(C)cc3C)n2)cc1	D1 allo mod 7.8 | D1 PAM confirm 18884 | D1 no dopamine inactive | Isoprot counter active
CCOC(=O)c1ccc(Oc2cc(C)nc(SC)n2)cc1	RORA act 57, D1 allo mod 3 | D1 PAM confirm 8484 | D1 no dopamine inactive | Isoprot counter inactive
COc1ccc(C2=CC(c3ccc(OC)c(OC)c3)n3nnnc3N2)c(OC)c1 (stereo not given)	D1 allo mod 9.3 | D1 PAM confirm 15796 | D1 no dopamine inactive | Isoprot counter active
N#CCSc1nc2cc(C(=O)N3CCC(C(N)=O)CC3)ccc2c2nc3ccccc3n12	D1 allo mod 10 | D1 PAM confirm 12528 | D1 no dopamine inactive | Isoprot counter active
CCOC(=O)CNC(=O)c1sc2nc(C)cc(C)c2c1N	none
CC(C)CNC(=O)c1cc(-c2ccc(Cl)c(Cl)c2)on1	none
CCOc1cc2nc(-c3ccc(OC)c(OC)c3)nc(N3CCOCC3)c2cc1OC	D1 allo mod 13 (no result: HEK293 NFkB inh) | D1 PAM confirm 10492 | D1 no dopamine inactive | Isoprot counter active
Cn1c(C(=O)OCC(=O)NCCc2ccccc2)cc2sccc21	none
O=S(=O)(NCCOCC(F)(F)F)c1ccc2oc3ccccc3c2c1	none
COc1ccc(C2(O)CCN(CCCCOc3ccccc3)CC2)cc1	none
CCC(C)Sc1nc2c([nH]c3ccccc32)c(=O)n1C (stereo not given)	D1 allo mod 5.5 | D1 PAM confirm 14100 | D1 no dopamine inactive | Isoprot counter inactive
Cc1nnc(SCCn2c(N3CCN(c4ccccc4)CC3)nc3c2c(=O)n(C)c(=O)n3C)s1	none
O=S(=O)(NCc1ccc2c(c1)OCO2)c1cccc(S(=O)(=O)N2CCOCC2)c1	none
CCCc1cc(N2CCCC(C(=O)NCC)C2)n2ncnc2n1 (stereo not given)	none
CCOC(=O)c1oc2ccccc2c1NC(=O)c1cc(OC)cc(OC)c1	D1 allo mod 4.7 | D1 PAM confirm 13500 | Isoprot counter active
CC(=O)Nc1cccc(NC(=O)C2CC3CCC2C3)c1 (stereo not given)	none
O=C1CC(c2cccs2)c2cc3c(cc2N1)OCCO3 (stereo not given)	D1 allo mod 7 | D1 PAM confirm 10536 | D1 no dopamine inactive | Isoprot counter inactive
CC1(C)CC(=O)c2c(-c3cccs3)n[nH]c2C1	none (no result: JNK3 inh)
CN1CCN(CCNC(=O)c2cc3c(=O)n(C)c4ccccc4c3n2C)CC1	D1 allo mod 4.6 | D1 PAM confirm inactive | Isoprot counter inactive
CCCCN(c1ccccc1)c1ncnc2nc[nH]c12	D1 allo mod 12 | D1 PAM confirm 11140 | D1 no dopamine inactive | Isoprot counter active
CCOC(=O)c1oc2ccccc2c1NC(=O)COC	D1 allo mod 21 | D1 PAM confirm 20772 | D1 no dopamine inactive | Isoprot counter active
CCOC(=O)c1ccc(Oc2nc(NC)nc(SC)n2)cc1	D1 allo mod 8 | D1 PAM confirm 17796 | D1 no dopamine inactive | Isoprot counter inactive
CC1CN(C(=O)c2cccs2)CCN1C(=O)c1cccs1 (stereo not given)	none
Cc1cc(C)n2c3c(c(C#N)c2n1)CCCC3	D1 allo mod 2.9 | D1 PAM confirm 9512 | D1 no dopamine inactive | Isoprot counter inactive
CC(C)n1c(SCC(=O)N2c3ccccc3Sc3ccccc32)nc2c1c(=O)n(C)c(=O)n2C	D1 allo mod 5.2 | D1 PAM confirm 12564 | Isoprot counter active
Cc1cc(Oc2ccccc2)nc(N)n1	D1 allo mod 4 | D1 PAM confirm 9044 | Isoprot counter active
NC(=O)c1oc2ccccc2c1NC(=O)c1ccc(F)cc1	JNK3 inh 26, D1 allo mod 4.5 | D1 PAM confirm 7528 | D1 no dopamine inactive | Isoprot counter inactive
